# Laboratory results published in ChEMBL document CHEMBL4138248, “Discovery of naphtho[1,2-d]oxazole derivatives as potential anti-HCV agents through inducing heme oxygenase-1 expression” (Eur J Med Chem, 2018).
# pIC50: −log10 of the molar value. Activity calls are given as the source filed them. The calls are words filed in the database; no cut-off is given here.
# What was measured:
# Hepatitis C virus [1] = experiment: (§1) Antiviral activity against HCV infected in human Ava5 cells assessed as inhibition of viral RNA replication after 3 days by RT-qPCR method; format: functional, organism-based, Hepacivirus hominis; conditions: Ava5, 72 h
# Procedure, shortened: (§2)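 Ava5 cells (Huh-7 hepatoma cells carrying an HCV replicon, grown in DMEM/10% FBS with 1 mg·mL⁻¹ G418) were treated for 3 days with a range of concentrations. HCV RNA was measured by RT-qPCR and normalized to cellular gapdh mRNA. Values are mean ± SD of three independent experiments, each in triplicate.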
# [2] = molecular target: T1, Heme oxygenase 1 (Homo sapiens) (UniProt P09601); experiment: Induction of HO-1-mediated IFN-alpha-2 mRNA expression in human Ava5 cells after 3 days by RT-qPCR method; format: cell-based
# T1 sequence (whole entry): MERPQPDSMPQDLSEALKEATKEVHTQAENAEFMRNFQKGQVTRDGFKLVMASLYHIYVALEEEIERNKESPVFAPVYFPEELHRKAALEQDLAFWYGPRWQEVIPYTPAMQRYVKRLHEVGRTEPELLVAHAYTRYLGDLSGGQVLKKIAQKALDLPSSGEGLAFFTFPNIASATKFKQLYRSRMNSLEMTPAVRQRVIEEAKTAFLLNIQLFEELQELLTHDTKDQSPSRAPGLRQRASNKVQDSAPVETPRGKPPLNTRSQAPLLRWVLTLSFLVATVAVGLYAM
# Procedure, shortened: (§3)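 Ava5 cells were treated for 3 days at the indicated concentrations. Target mRNAs were measured by RT-qPCR with specific primers and normalized to endogenous gapdh. Results are relative to DMSO-treated cells.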
# [3] = Cytotoxicity against human Ava5 cells assessed as cell viability at 200 uM after 72 hrs by XTT assay relative to control; format: cell-based; conditions: read-out: Activity
# Procedure, shortened: (§4)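 XTT viability assay run alongside the antiviral assays. Ava5 cells were plated at 5×10^3 per well and exposed to 20 or 200 μM for 72 h at 37 °C in humidified 5% CO₂. Viability is expressed as % of untreated cells.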
# Homo sapiens [4] = species on record: Homo sapiens; experiment: Upregulation of HO-1 protein expression in human Ava5 cells after 3 days by Western blot method; format: functional, cell-based
# Procedure, shortened: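 Ava5 cells were treated for 3 days at the indicated concentrations. Lysates (10 µg protein, 10% SDS-PAGE, PVDF) were probed with anti-HO-1 and anti-GAPDH.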
# [5] = molecular target: T1, Heme oxygenase 1 (Homo sapiens); experiment: Induction of HO-1-mediated IFN-alpha-5 mRNA expression in human Ava5 cells after 3 days by RT-qPCR method; format: cell-based; procedure, shortened: as §3
# [6] = molecular target: T1, Heme oxygenase 1 (Homo sapiens); experiment: Induction of HO-1-mediated OAS1 mRNA expression in human Ava5 cells after 3 days by RT-qPCR method; format: cell-based; procedure, shortened: as §3
# [7] = Cytotoxicity against human Ava5 cells assessed as cell viability at 20 uM after 72 hrs by XTT assay relative to control; format: cell-based; conditions: read-out: Activity; procedure, shortened: as §4
# [8] = Cytotoxicity against human Ava5 cells assessed as decrease in cell viability after 72 hrs by XTT assay; format: cell-based
# Procedure, shortened: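 XTT assay on […] Ava5 cells at 5×10^3 per well with serial dilutions for 72 h at 37 °C in 5% CO₂. CC50 is the concentration giving 50% growth inhibition.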
# [9] = molecular target: T2, Transcription regulator protein BACH1 (Homo sapiens) (UniProt O14867); experiment: Reduction of bach-1 translocation into nucleus of human Ava5 cells after 3 days by Western blot method
# T2 sequence (whole entry): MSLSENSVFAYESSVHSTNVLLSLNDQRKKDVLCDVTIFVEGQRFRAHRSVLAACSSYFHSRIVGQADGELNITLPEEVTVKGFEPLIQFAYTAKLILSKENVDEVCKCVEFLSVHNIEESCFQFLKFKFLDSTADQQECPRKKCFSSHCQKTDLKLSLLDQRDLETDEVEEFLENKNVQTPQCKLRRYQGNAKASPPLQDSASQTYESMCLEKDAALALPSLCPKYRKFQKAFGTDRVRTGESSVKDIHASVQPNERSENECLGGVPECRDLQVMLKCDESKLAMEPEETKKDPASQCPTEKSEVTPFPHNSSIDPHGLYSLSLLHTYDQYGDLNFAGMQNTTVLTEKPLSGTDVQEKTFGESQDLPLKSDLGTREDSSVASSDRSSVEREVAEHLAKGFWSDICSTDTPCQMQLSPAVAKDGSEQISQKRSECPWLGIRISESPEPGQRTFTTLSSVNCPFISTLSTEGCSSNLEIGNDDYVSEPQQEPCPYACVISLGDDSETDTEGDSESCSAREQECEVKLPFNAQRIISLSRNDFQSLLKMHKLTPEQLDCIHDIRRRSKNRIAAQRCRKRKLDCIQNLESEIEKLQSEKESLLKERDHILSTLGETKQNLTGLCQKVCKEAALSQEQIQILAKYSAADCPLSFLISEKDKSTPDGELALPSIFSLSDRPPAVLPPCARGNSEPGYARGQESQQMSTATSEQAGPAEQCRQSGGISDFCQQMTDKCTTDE
# Homo sapiens [10] = species on record: Homo sapiens; experiment: Effect on Keap-1 protein expression in human Ava5 cells at 0.5 to 1 uM after 3 days by Western blot method; format: functional, cell-based
# Procedure, shortened: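 Ava5 cells were treated for 3 days at the indicated concentrations. Whole-cell lysates were immunoblotted with anti-Nrf2, anti-Keap-1, anti-bach1 and anti-GAPDH.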
# Hepatitis C virus [11] = experiment: as §1; format: functional, organism-based, Hepacivirus hominis; procedure, shortened: as §2
# Hepatitis C virus [12] = experiment: Antiviral activity against HCV infected in human Ava5 cells assessed as inhibition of NS5B protein synthesis after 3 days by Western blot method; format: functional, organism-based; conditions: Hepacivirus hominis
# Procedure, shortened: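 Ava5 cells, seeded at 5×10^4 per well and grown overnight, were treated for 3 days. Lysates were made in RIPA buffer and 10 µg protein was run on 10% SDS-PAGE. Blots were probed with anti-NS5B, with GAPDH as loading control.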
# Hepatitis C virus [13] = experiment: Antiviral activity against HCV infected in human Ava5 cells assessed as inhibition of NS5B protein synthesis at 1 uM after 3 days in presence of HO-1 inhibitor SnPP by Western blot method; format: functional, organism-based; conditions: Hepacivirus hominis
# Procedure, shortened: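 Ava5 cells were co-incubated for 3 days with test compound at 1 μM plus the HO-1 inhibitor SnPP (tin protoporphyrin IX) at 0–5 μM. Lysates went to western blot for NS5B and GAPDH. RNA went to RT-qPCR normalized to gapdh mRNA. Mean ± SD of three independent experiments.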
# [14] = molecular target: T1, Heme oxygenase 1 (Homo sapiens); experiment: Induction of HO-1-mediated IFN-alpha-17 mRNA expression in human Ava5 cells after 3 days by RT-qPCR method; format: cell-based; procedure, shortened: as §3
# [15] = Selectivity index, ratio of CC50 for human Ava5 cells to IC50 for HCV; format: toxicity; conditions: read-out: Ratio CC50/IC50
# Procedure, shortened: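 SI = CC50/IC50. CC50 comes from 72 h XTT in […] Ava5 cells. IC50 is the concentration giving 50% inhibition of HCV, measured by RT-qPCR after 3 days in Ava5 cells.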
# [16] = molecular target: T1, Heme oxygenase 1 (Homo sapiens); experiment: Induction of HO-1-mediated ISRE promoter activity in human Ava5 cells transfected with pISRE-Luc after 3 days; format: cell-based
# Procedure, shortened: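 Ava5 cells carrying pISRE-Luc (ISRE-driven firefly luciferase) were treated for 3 days at increasing concentrations. Luciferase activity was read in cell lysates, normalized to co-transfected pCMV-SEAP.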
smiles,measurement,setting,value
COc1ccc(Nc2cc3oc(-c4ccco4)nc3c3ccccc23)cc1,pIC50,Hepatitis C virus [1],6.20
same,Activity,[2],Dose-dependent effect
same,"viability at 72 h, 200 µM",[3],32.3%
same,Activity,Homo sapiens [4],Dose-dependent effect
same,Activity,[5],Dose-dependent effect
same,Activity,[6],Dose-dependent effect
same,"viability at 72 h, 20 µM",[7],89.5%
same,CC50 at 72 h,[8],144000 nM
same,Activity,[9],Dose-dependent effect
same,Activity,Homo sapiens [10],inactive
same,pIC50,"Hepatitis C virus [11]; Ava5, 72 h",6.09
same,inhibition,Hepatitis C virus [11]; Hepacivirus hominis,Dose-dependent effect
same,inhibition,Hepatitis C virus [12],Dose-dependent effect
same,inhibition,Hepatitis C virus [13],inactive
same,Activity,[14],Dose-dependent effect
same,selectivity ratio,[15],229
same,Activity,[16],Dose-dependent effect
